{
  "source": "ChEMBL document CHEMBL1122465",
  "about": "“Transport of antimicrobial agents using peptide carrier systems: anticandidal activity of m-fluorophenylalanine--peptide conjugates” (1983)",
  "type_in_all_cases": "functional",
  "key": {"[1]": {"system": "Candida albicans", "assay": "Zone developed against Candida albicans, when a 12.5 ug/disc was added"}, "[2]": {"system": "Candida albicans", "assay": "Zone developed against Candida albicans, when a 25.0 ug/disc was added"}, "[3]": {"system": "Candida albicans", "assay": "Zone developed against Candida albicans, when a 3.0 ug/disc was added"}, "[4]": {"system": "Candida albicans", "assay": "Zone developed against Candida albicans, when a 6.0 ug/disc was added"}, "[5]": {"system": "Candida albicans", "assay": "Minimum inhibitory concentration was determined for Candida albicans strain 759, by a microtiter broth dilution assay", "outline": "(§1)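 Twofold broth dilution in yeast carbon base medium with 200 μg/mL sodium glutamate, compounds 250 to 0.25 μg/mL. Inoculum grown in YCB-glutamate 15 h at 37 °C; final ~10⁴ cfu/mL. Incubated at 37 °C, read at 24 and 48 h for growth inhibition; MIC taken as lowest inhibiting concentration.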"}, "[6]": {"system": "Candida albicans", "assay": "Minimum inhibitory concentration was determined for Candida albicans strain B311, by a microtiter broth dilution assay", "outline": "as §1"}, "[7]": {"system": "Candida albicans", "assay": "Zone developed against Candida albicans B-311, when a 12.5 ug/disc was added"}, "[8]": {"system": "Candida albicans", "assay": "Zone developed against Candida albicans, when a 25.0 ug/disc was added; 25-31"}},
  "note": "Square brackets hold non-standard residues; d marks the D form. Peptide text beside a SMILES is read from it. Phe(3-F) = N[C@@H](Cc1cccc(F)c1)C(=O)O",
  "data": [
    {"molecule": "C[C@H](NC(=O)CN)C(=O)O.C[C@H](NC(=O)[C@H](C)NC(=O)[C@@H](N)Cc1cccc(F)c1)C(=O)O", "values": [
      {"measurement": "Zone size", "setting": "[1]", "result": 18, "unit": "mm"},
      {"measurement": "Zone size", "setting": "[2]", "result": 25, "unit": "mm"},
      {"measurement": "Zone size", "setting": "[3]", "result": 0, "unit": "mm"},
      {"measurement": "Zone size", "setting": "[4]", "result": 0, "unit": "mm"}
    ]},
    {"molecule": "C[C@H](N)C(=O)N[C@@H](C)C(=O)N[C@@H](Cc1cccc(F)c1)C(=O)O", "note": "(H-Ala-Ala-[Phe(3-F)]-OH)", "values": [
      {"measurement": "MIC", "setting": "[5]", "result": 63, "unit": "µg/mL"},
      {"measurement": "MIC", "setting": "[6]", "result": 2, "unit": "µg/mL"}
    ]},
    {"molecule": "C[C@H](NC(=O)[C@H](C)NC(=O)[C@@H](N)Cc1cccc(F)c1)C(=O)O.N[C@@H](Cc1ccccc1)C(=O)O", "values": [
      {"measurement": "Zone size", "setting": "[7]", "result": 0, "unit": "mm"}
    ]},
    {"molecule": "N[C@@H](Cc1cccc(F)c1)C(=O)O", "values": [
      {"measurement": "MIC", "setting": "[5]", "result": "> 250", "unit": "µg/mL"},
      {"measurement": "MIC", "setting": "[6]", "result": "> 250", "unit": "µg/mL"}
    ]},
    {"molecule": "C[C@H](NC(=O)[C@H](C)NC(=O)[C@@H](N)Cc1cccc(F)c1)C(=O)O.N[C@@H](Cc1c[nH]cn1)C(=O)O", "values": [
      {"measurement": "Zone size", "setting": "[7]", "result": 25, "unit": "mm"}
    ]},
    {"molecule": "C[C@H](N)C(=O)N[C@@H](C)C(=O)O.C[C@H](NC(=O)[C@H](C)NC(=O)[C@@H](N)Cc1cccc(F)c1)C(=O)O", "values": [
      {"measurement": "Zone size", "setting": "[1]", "result": 18, "unit": "mm"},
      {"measurement": "Zone size", "setting": "[2]", "result": 24, "unit": "mm"},
      {"measurement": "Zone size", "setting": "[3]", "result": 0, "unit": "mm"},
      {"measurement": "Zone size", "setting": "[4]", "result": 16, "unit": "mm"}
    ]},
    {"molecule": "CSCC[C@H](NC(=O)[C@H](CCSC)NC(=O)[C@H](N)Cc1cccc(F)c1)C(=O)O", "values": [
      {"measurement": "MIC", "setting": "[5]", "result": "> 250", "unit": "µg/mL"},
      {"measurement": "MIC", "setting": "[6]", "result": "> 250", "unit": "µg/mL"}
    ]},
    {"molecule": "C[C@H](NC(=O)[C@@H](N)Cc1cccc(F)c1)C(=O)O", "values": [
      {"measurement": "MIC", "setting": "[5]", "result": 4, "unit": "µg/mL"},
      {"measurement": "MIC", "setting": "[6]", "result": 2, "unit": "µg/mL"}
    ]},
    {"molecule": "C[C@H](NC(=O)[C@@H](N)Cc1cccc(F)c1)C(=O)O.NCC(=O)N[C@@H](Cc1ccccc1)C(=O)O", "values": [
      {"measurement": "Zone size", "setting": "[1]", "result": 0, "unit": "mm"},
      {"measurement": "Zone size", "setting": "[2]", "result": 0, "unit": "mm"},
      {"measurement": "Zone size", "setting": "[3]", "result": 0, "unit": "mm"},
      {"measurement": "Zone size", "setting": "[4]", "result": 0, "unit": "mm"}
    ]},
    {"molecule": "C[C@H](N)C(=O)N[C@@H](C)C(=O)N[C@@H](C)C(=O)O.C[C@H](NC(=O)[C@H](C)NC(=O)[C@@H](N)Cc1cccc(F)c1)C(=O)O", "values": [
      {"measurement": "Zone size", "setting": "[1]", "result": 0, "unit": "mm"},
      {"measurement": "Zone size", "setting": "[2]", "result": 0, "unit": "mm"},
      {"measurement": "Zone size", "setting": "[3]", "result": 0, "unit": "mm"},
      {"measurement": "Zone size", "setting": "[4]", "result": 0, "unit": "mm"}
    ]},
    {"molecule": "C[C@H](NC(=O)CN)C(=O)O.C[C@H](NC(=O)[C@@H](N)Cc1cccc(F)c1)C(=O)O", "values": [
      {"measurement": "Zone size", "setting": "[1]", "result": 0, "unit": "mm"},
      {"measurement": "Zone size", "setting": "[8]", "result": 25, "unit": "mm"},
      {"measurement": "Zone size", "setting": "[3]", "result": 0, "unit": "mm"},
      {"measurement": "Zone size", "setting": "[4]", "result": 0, "unit": "mm"}
    ]},
    {"molecule": "C[C@H](NC(=O)[C@H](C)NC(=O)[C@@H](N)Cc1cccc(F)c1)C(=O)O.N[C@@H](Cc1c[nH]c2ccccc12)C(=O)O", "values": [
      {"measurement": "Zone size", "setting": "[7]", "result": 24, "unit": "mm"}
    ]},
    {"molecule": "C[C@H](NC(=O)[C@H](C)NC(=O)[C@@H](N)Cc1cccc(F)c1)C(=O)O.N[C@@H](CC(=O)O)C(=O)O", "values": [
      {"measurement": "Zone size", "setting": "[7]", "result": 26, "unit": "mm"}
    ]},
    {"molecule": "CC[C@H](C)[C@H](N)C(=O)O.C[C@H](NC(=O)[C@H](C)NC(=O)[C@@H](N)Cc1cccc(F)c1)C(=O)O", "values": [
      {"measurement": "Zone size", "setting": "[7]", "result": 27, "unit": "mm"}
    ]},
    {"molecule": "C[C@H](NC(=O)[C@H](C)NC(=O)[C@@H](N)Cc1cccc(F)c1)C(=O)O.NCC(=O)N[C@@H](Cc1ccccc1)C(=O)O", "values": [
      {"measurement": "Zone size", "setting": "[1]", "result": 0, "unit": "mm"},
      {"measurement": "Zone size", "setting": "[2]", "result": 0, "unit": "mm"},
      {"measurement": "Zone size", "setting": "[3]", "result": 0, "unit": "mm"},
      {"measurement": "Zone size", "setting": "[4]", "result": 0, "unit": "mm"}
    ]},
    {"molecule": "CSCC[C@H](NC(=O)[C@H](CCSC)NC(=O)[C@@H](N)Cc1cccc(F)c1)C(=O)O", "values": [
      {"measurement": "MIC", "setting": "[5]", "result": 63, "unit": "µg/mL"},
      {"measurement": "MIC", "setting": "[6]", "result": 8, "unit": "µg/mL"}
    ]},
    {"molecule": "C[C@H](N)C(=O)N[C@@H](C)C(=O)N[C@@H](C)C(=O)O.C[C@H](NC(=O)[C@@H](N)Cc1cccc(F)c1)C(=O)O", "values": [
      {"measurement": "Zone size", "setting": "[1]", "result": 0, "unit": "mm"},
      {"measurement": "Zone size", "setting": "[2]", "result": 0, "unit": "mm"},
      {"measurement": "Zone size", "setting": "[3]", "result": 0, "unit": "mm"},
      {"measurement": "Zone size", "setting": "[4]", "result": 0, "unit": "mm"}
    ]},
    {"molecule": "C[C@H](N)C(=O)N[C@@H](C)C(=O)O.C[C@H](NC(=O)[C@@H](N)Cc1cccc(F)c1)C(=O)O", "values": [
      {"measurement": "Zone size", "setting": "[1]", "result": 0, "unit": "mm"},
      {"measurement": "Zone size", "setting": "[2]", "result": 0, "unit": "mm"},
      {"measurement": "Zone size", "setting": "[3]", "result": 0, "unit": "mm"},
      {"measurement": "Zone size", "setting": "[4]", "result": 0, "unit": "mm"}
    ]},
    {"molecule": "C[C@H](NC(=O)[C@H](C)NC(=O)[C@@H](N)Cc1cccc(F)c1)C(=O)O", "values": [
      {"measurement": "MIC", "setting": "[5]", "result": 2, "unit": "µg/mL"},
      {"measurement": "MIC", "setting": "[6]", "result": 0.5, "unit": "µg/mL"},
      {"measurement": "Zone size", "setting": "[7]", "result": 24, "unit": "mm"}
    ]},
    {"molecule": "C[C@H](NC(=O)[C@H](N)Cc1cccc(F)c1)C(=O)O", "values": [
      {"measurement": "MIC", "setting": "[5]", "result": "> 200", "unit": "µg/mL"},
      {"measurement": "MIC", "setting": "[6]", "result": "> 200", "unit": "µg/mL"}
    ]},
    {"molecule": "C[C@H](NC(=O)[C@H](C)NC(=O)[C@@H](N)Cc1cccc(F)c1)C(=O)O.O=C(O)[C@@H]1CCCN1", "values": [
      {"measurement": "Zone size", "setting": "[7]", "result": 27, "unit": "mm"}
    ]},
    {"molecule": "C[C@H](NC(=O)[C@H](C)NC(=O)[C@H](N)Cc1cccc(F)c1)C(=O)O", "values": [
      {"measurement": "MIC", "setting": "[5]", "result": "> 250", "unit": "µg/mL"},
      {"measurement": "MIC", "setting": "[6]", "result": "> 250", "unit": "µg/mL"}
    ]}
  ]
}
